{"data": "Results pooled from the literature", "matrix": "plasma"}
{"SMILES": "COc1cc(N2CCC(N3CCN(C)CC3)CC2)ccc1Nc1ncnc(Nc2ccccc2S(=O)(=O)C(C)C)n1", "host": "human", "route": "oral", "dose": "325 mg", "notes": "multiple doses, patients", "AUC(0-t)": "23100 ng·h/mL"}
{"SMILES": "CCO[C@H]1CCN(Cc2c(OC)cc(C)c3[nH]ccc23)[C@H](c2ccc(C(=O)O)cc2)C1", "host": "human", "route": "oral", "dose": "100 mg", "notes": "multiple doses, twice daily, patients", "AUC(0-t)": "11900 ng·h/mL"}
{"SMILES": "CO[C@@H]1[C@H](OC(=O)N2CC(CCN3CCOCC3)C2)CC[C@]2(CO2)[C@H]1[C@@]1(C)O[C@@H]1CC=C(C)C", "host": "human", "route": "subcutaneous", "dose": "1.2 mg", "notes": "single dose, healthy volunteers", "AUC(0-t)": "5.45 ng·h/mL"}
{"SMILES": "COCCOc1cnc2ccn([C@H](C)c3nnc4c(F)cc(-c5cnn(C)c5)cn34)c(=O)c2c1", "host": "human", "route": "oral", "dose": "25 mg", "notes": "multiple doses, once daily, patients", "AUC(0-t)": "5990 ng·h/mL"}
{"SMILES": "Cc1nc(NC(=O)N2CCC[C@H]2C(N)=O)sc1-c1ccnc(C(C)(C)C(F)(F)F)c1", "host": "human", "route": "oral", "dose": "400 mg", "notes": "patients", "AUC(0-t)": "40700 ng·h/mL"}
{"SMILES": "C[C@@H](Oc1ccc(S(C)(=O)=O)cc1C(=O)N1C[C@@H]2C[C@]2(c2cc(C(F)(F)F)on2)C1)C(F)(F)F", "host": "human", "route": "oral", "dose": "25 mg", "AUC(0-t)": "12 µM·h"}
{"SMILES": "OC[C@H]1O[C@@H](c2ccc(Cl)c(Cc3ccc(O[C@H]4CCOC4)cc3)c2)[C@H](O)[C@@H](O)[C@@H]1O", "host": "human", "route": "oral", "dose": "25 mg", "notes": "single dose", "AUC(0-t)": "4.31 µM·h"}
{"SMILES": "C[C@@H]1COCCN1c1cc(C2([S@](C)(=N)=O)CC2)nc(-c2cc[nH]c3nccc2-3)n1", "host": "human", "route": "oral", "dose": "20 mg", "notes": "single dose, patients", "AUC(0-t)": "6770 ng·h/mL"}
{"SMILES": "CO[C@H]1CC[C@H](N2C(=O)CNc3ncc(-c4ccc(C(C)(C)O)nc4)nc32)CC1", "host": "human", "route": "oral", "dose": "45 mg", "notes": "patients", "AUC(0-t)": "1500 ng·h/mL"}
{"SMILES": "CC(C)(O)c1ccccc1-c1ccc2[nH]c(/C=C/c3ccc(C(F)(F)F)cc3)nc2c1", "host": "male human", "route": "oral", "dose": "225 mg", "notes": "single dose, fasted", "AUC(0-t)": "5740 ng·h/mL"}
{"SMILES": "CC(C)c1nc(N(C)S(C)(=O)=O)nc(-c2ccc(F)cc2)c1/C=C/[C@@H](O)C[C@@H](O)CC(=O)O", "host": "human", "route": "oral", "dose": "20 mg", "AUC(0-t)": "48.6 ng·h/mL"}
{"SMILES": "COc1cc2c(cc1OC)CN(CCc1ccc(NC(=O)c3cc(OC)c(OC)cc3NC(=O)c3cnc4ccccc4c3)cc1)CC2", "host": "human", "route": "intravenous", "dose": "1 mg/kg", "notes": "patients", "AUC(0-t)": "5.4 µM·h"}
{"SMILES": "CC(C)n1cc(C#N)c2cc(-n3cc(C(=O)O)cn3)ccc21", "host": "human", "route": "oral", "dose": "400 mg", "notes": "single dose, fasted, healthy volunteers", "AUC(0-t)": "91500 ng·h/mL"}
{"SMILES": "O=C(/C=C/c1cccc(S(=O)(=O)Nc2ccccc2)c1)NO", "host": "human", "route": "intravenous", "dose": "1800 mg/m²", "notes": "patients", "AUC(0-t)": "54700 ng·h/mL"}
{"SMILES": "COc1ccc([C@@H]2CN(C(=O)[C@@H](O)CO)C[C@@]2(C)[C@@H](C)O)cc1OC1CN(c2ccc(C)cn2)C1", "host": "human", "route": "oral", "dose": "10 mg", "notes": "single dose, healthy volunteers", "AUC(0-t)": "2750 ng·h/mL"}
{"SMILES": "CCCCC1=NC2(CCCC2)C(=O)N1Cc1ccc(-c2ccccc2S(=O)(=O)Nc2noc(C)c2C)c(COCC)c1", "host": "human", "route": "oral", "dose": "200 mg", "notes": "single dose, fasted, healthy volunteers", "AUC(0-t)": "58100 ng·h/mL"}
{"SMILES": "C[C@@H](Oc1ccc(S(C)(=O)=O)cc1C(=O)N1C[C@@H]2C[C@]2(c2cc(C(F)(F)F)on2)C1)C(F)(F)F", "host": "human", "route": "oral", "dose": "25 mg", "notes": "fed, tablet", "AUC(0-t)": "11 µM·h"}
{"SMILES": "C[C@@]1(c2cc(NC(=O)c3ccc(C#N)cn3)ccc2F)C=CSC(N)=N1", "host": "human", "route": "oral", "dose": "10 mg", "notes": "single dose", "AUC(0-t)": "1000 ng·h/mL"}
{"SMILES": "FC(F)(F)c1ccc(CNc2ccc(Cc3c[nH]c4ncc(Cl)cc34)cn2)cn1", "host": "human", "route": "oral", "dose": "1600 mg", "notes": "multiple doses, patients", "AUC(0-t)": "28700 ng·h/mL"}
